Reference: ChEMBL document CHEMBL1132375, “Synthesis and biochemical evaluation of 3-fluoromethyl-1,2,3, 4-tetrahydroisoquinolines as selective inhibitors of phenylethanolamine N-methyltransferase versus the alpha(2)-adrenoceptor” (J Med Chem, 1999)

Assays:
[1] = target: Adrenergic receptor alpha-2 (Rattus norvegicus) (UniProt P22086+P19328+P22909); assay: Ratio for binding affinity towards alpha-2 adrenoceptor to PNMT; format: protein assay
Summary of the method: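 Ratio of α2-adrenoceptor Ki (rat cortex, [3H]clonidine binding) to PNMT Ki (bovine adrenal enzyme, radiochemical assay with phenylethanolamine substrate).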

[2] = target: T1, Phenylethanolamine N-methyltransferase (Bos taurus, UniProt P10938); assay: Affinity for bovine Phenylethanolamine N-Methyltransferase
T1 sequence (P10938 whole entry): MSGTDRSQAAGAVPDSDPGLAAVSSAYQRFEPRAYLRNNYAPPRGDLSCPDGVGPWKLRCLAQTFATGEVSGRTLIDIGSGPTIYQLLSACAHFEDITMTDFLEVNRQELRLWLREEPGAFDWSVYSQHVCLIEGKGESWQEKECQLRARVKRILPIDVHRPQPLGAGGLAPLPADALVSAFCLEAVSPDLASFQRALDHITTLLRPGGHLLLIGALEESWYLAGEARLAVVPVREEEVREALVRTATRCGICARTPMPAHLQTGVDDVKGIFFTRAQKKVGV

[3] = target: T2, Adrenergic receptor alpha-2 (Rattus norvegicus, UniProt P22086+P19328+P22909); assay: Compound was tested in vitro for its affinity towards rat Alpha-2 adrenergic receptor; format: protein assay
T2 sequence (P22086 whole entry): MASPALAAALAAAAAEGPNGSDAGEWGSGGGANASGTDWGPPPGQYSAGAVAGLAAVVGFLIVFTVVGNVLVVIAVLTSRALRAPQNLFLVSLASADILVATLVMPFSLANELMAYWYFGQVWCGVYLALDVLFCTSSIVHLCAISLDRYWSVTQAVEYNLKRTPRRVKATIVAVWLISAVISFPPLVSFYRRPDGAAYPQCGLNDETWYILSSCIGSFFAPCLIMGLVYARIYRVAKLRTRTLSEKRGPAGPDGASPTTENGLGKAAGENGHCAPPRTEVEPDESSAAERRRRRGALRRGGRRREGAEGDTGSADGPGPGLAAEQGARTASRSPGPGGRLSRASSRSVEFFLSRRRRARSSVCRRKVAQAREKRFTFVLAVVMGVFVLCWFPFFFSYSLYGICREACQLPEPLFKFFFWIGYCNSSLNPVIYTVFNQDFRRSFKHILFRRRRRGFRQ
T2 sequence (P19328 whole entry): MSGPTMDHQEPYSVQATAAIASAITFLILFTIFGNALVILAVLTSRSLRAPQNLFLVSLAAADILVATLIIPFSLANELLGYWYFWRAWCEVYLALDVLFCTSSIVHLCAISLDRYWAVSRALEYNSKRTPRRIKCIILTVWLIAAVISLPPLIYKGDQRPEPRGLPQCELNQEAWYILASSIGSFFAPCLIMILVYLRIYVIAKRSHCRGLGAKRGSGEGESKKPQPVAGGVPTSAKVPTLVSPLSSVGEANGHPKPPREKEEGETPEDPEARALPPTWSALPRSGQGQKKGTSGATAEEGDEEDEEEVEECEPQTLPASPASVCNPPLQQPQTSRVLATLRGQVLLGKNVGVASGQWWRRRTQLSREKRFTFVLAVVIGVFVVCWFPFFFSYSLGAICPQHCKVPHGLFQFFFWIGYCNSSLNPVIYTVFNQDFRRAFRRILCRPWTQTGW
T2 sequence (P22909 whole entry): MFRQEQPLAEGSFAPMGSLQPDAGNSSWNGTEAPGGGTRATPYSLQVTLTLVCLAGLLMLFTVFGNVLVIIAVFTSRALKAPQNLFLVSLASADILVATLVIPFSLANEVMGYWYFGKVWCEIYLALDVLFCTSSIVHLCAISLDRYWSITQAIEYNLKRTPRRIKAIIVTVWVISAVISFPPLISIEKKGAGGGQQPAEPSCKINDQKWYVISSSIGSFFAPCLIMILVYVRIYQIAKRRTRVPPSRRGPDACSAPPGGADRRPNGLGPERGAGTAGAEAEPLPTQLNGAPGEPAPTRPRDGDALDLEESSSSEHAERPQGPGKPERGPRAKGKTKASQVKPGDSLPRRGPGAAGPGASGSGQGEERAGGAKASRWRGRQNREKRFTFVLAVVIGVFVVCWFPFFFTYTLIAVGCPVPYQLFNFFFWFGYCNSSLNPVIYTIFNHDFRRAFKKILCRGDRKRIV
Summary of the method: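 Membranes from male Sprague-Dawley rat cortex, homogenized in ice-cold 50 mM Tris/HCl pH 7.7 and washed by three 50000g spins. Incubated with [3H]clonidine (final 2.0 nM) and varied inhibitor concentrations, 25 °C for 30 min, then vacuum-filtered on GF/B and counted. Nonspecific binding with 2 μM phentolamine. IC50 by log-probit, converted to Ki = IC50/(1+[clonidine]/KD).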

[4] = target: T1, Phenylethanolamine N-methyltransferase; assay: Affinity for bovine Phenylethanolamine N-Methyltransferase (PNMT)

FC(F)(F)C1Cc2ccc(Br)cc2CN1 (centres undefined)
Ratio [1]: 1900

NS(=O)(=O)c1ccc2c(c1)CNC(CF)C2 (centres undefined)
Ki [2]: 660 nM | Ki [3]: 680000 nM | Ratio [1]: 1000

FCC1Cc2ccccc2CN1 (centres undefined)
Ki [3]: 3800 nM | Ki [4]: 1500 nM | Ratio [1]: 2.5

COc1ccc2c3c([nH]c2c1)C=NCC3
Ratio [1]: 4.4

CCC1Cc2ccccc2CN1 (centres undefined)
Ratio [1]: 0.028

OCC1Cc2ccccc2CN1 (centres undefined)
Ratio [1]: 6

FCC1Cc2ccc(I)cc2CN1 (centres undefined)
Ki [2]: 210 nM | Ki [3]: 7100 nM | Ratio [1]: 34

Clc1ccc2c(c1Cl)CNCC2
Ratio [1]: 0.095

N#Cc1ccc2c(c1)CNC(CF)C2 (centres undefined)
Ki [2]: 1100 nM | Ki [3]: 460000 nM | Ratio [1]: 420

CS(=O)(=O)c1ccc2c(c1)CNC(CF)C2 (centres undefined)
Ki [2]: 1600 nM | Ki [3]: 230000 nM | Ratio [1]: 140

O=S(=O)(Nc1ccc(Cl)cc1)c1ccc2c(c1)CNC(CF)C2 (centres undefined)
Ki [2]: 740 nM | Ki [3]: 160000 nM | Ratio [1]: 220

NS(=O)(=O)c1ccc2c(c1)CNC(CO)C2 (centres undefined)
Ratio [1]: 4100

CS(=O)(=O)c1ccc2c(c1)CNC(C(F)(F)F)C2 (centres undefined)
Ratio [1]: 110

O=[N+]([O-])c1ccc2c(c1)CNC(CF)C2 (centres undefined)
Ki [2]: 540 nM | Ki [3]: 76000 nM | Ratio [1]: 140

O=S(=O)(NCc1ccccc1)c1ccc2c(c1)CNC(CF)C2 (centres undefined)
Ki [2]: 6500 nM | Ki [3]: 110000 nM | Ratio [1]: 17

[N-]=[N+]=Nc1ccc2c(c1)CNC(CF)C2 (centres undefined)
Ki [3]: 47000 nM | Ki [4]: 1700 nM | Ratio [1]: 28

FCC1Cc2ccc(Br)cc2CN1 (centres undefined)
Ki [3]: 6400 nM | Ki [4]: 640 nM | Ratio [1]: 10

CS(=O)(=O)c1ccc2c(c1)CNC(CO)C2 (centres undefined)
Ratio [1]: 1000

CC1Cc2ccccc2CN1 (centres undefined)
Ratio [1]: 0.36

FCC1Cc2ccc(C(F)(F)F)cc2CN1 (centres undefined)
Ki [3]: 41000 nM | Ki [4]: 320 nM | Ratio [1]: 130

COCC1Cc2ccccc2CN1 (centres undefined)
Ratio [1]: 0.3

FCC1Cc2ccc(N=C=S)cc2CN1 (centres undefined)
Ki [3]: 22000 nM | Ki [4]: 570 nM | Ratio [1]: 39

CNS(=O)(=O)c1ccc2c(c1)CNC(CF)C2 (centres undefined)
Ki [2]: 2400 nM | Ki [3]: 310000 nM | Ratio [1]: 130
